Measurements from paper PMC7312786 (Biochemistry, 2018).
Where “and” joins values, the source holds several entries; their conditions need not be identical. Equal entries are not always repeated.

Legend:
hpol η [1] = target: T1, hpol η (Homo sapiens, UniProt Q9Y253); assay: Fluorescence-based DNA polymerase activity assay, hpol η; assay type: biochemical; settings: 20 μM PNR-7-02; mean (±SD), three experiments
T1 sequence (Q9Y253 1-437): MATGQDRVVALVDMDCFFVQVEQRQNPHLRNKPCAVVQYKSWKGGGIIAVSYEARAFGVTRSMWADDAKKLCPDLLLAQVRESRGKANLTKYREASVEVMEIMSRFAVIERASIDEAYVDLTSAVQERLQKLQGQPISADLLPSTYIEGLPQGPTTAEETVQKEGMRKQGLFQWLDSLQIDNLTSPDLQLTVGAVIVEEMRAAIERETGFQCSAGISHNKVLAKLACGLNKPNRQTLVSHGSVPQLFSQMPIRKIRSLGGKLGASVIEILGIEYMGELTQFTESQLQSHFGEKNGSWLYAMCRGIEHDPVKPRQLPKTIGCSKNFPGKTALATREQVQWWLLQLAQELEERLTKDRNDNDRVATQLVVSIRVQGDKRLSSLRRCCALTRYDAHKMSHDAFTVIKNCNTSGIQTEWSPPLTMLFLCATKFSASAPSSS

hpol ι = target: T2, hpol ι (Homo sapiens, UniProt Q9UNA4); assay: Gel-based pol extension assay, hpol ι; assay type: biochemical; settings: relative to hpol η / hRev1
T2 sequence (Q9UNA4 1-446): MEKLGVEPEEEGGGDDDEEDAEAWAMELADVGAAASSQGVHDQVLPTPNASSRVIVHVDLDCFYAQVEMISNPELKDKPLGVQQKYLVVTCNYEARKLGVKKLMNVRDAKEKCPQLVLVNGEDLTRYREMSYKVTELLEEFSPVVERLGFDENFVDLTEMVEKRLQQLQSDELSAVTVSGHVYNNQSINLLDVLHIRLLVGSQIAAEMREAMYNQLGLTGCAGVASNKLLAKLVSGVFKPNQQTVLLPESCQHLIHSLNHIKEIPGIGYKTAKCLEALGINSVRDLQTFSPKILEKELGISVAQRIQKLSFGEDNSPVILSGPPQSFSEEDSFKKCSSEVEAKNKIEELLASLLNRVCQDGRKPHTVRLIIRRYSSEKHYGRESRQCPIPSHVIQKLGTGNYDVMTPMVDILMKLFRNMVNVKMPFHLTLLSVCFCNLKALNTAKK
Method in brief: (§1)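 Gel extension assay with hpol ι core (residues 1–446) or hpol κ core (residues 19–526). Enzyme 2 nM preincubated 5 min with increasing test compound in 50 mM HEPES pH 7.5, 50 mM NaCl, 1 mM DTT, 0.1 mg/mL BSA, 10% glycerol. Started at 37 °C with 200 nM FAM-labeled 13/18-mer primer–template, 10 μM each dNTP, 5 mM MgCl₂. Quench: 20 mM EDTA/95% formamide, 95 °C. Triplicate; IC50 mean ± SD.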

hpol κ = target: T3, hpol κ (Homo sapiens, UniProt Q9UBT6); assay: Gel-based pol extension assay, hpol κ; assay type: biochemical
T3 sequence (Q9UBT6 19-526): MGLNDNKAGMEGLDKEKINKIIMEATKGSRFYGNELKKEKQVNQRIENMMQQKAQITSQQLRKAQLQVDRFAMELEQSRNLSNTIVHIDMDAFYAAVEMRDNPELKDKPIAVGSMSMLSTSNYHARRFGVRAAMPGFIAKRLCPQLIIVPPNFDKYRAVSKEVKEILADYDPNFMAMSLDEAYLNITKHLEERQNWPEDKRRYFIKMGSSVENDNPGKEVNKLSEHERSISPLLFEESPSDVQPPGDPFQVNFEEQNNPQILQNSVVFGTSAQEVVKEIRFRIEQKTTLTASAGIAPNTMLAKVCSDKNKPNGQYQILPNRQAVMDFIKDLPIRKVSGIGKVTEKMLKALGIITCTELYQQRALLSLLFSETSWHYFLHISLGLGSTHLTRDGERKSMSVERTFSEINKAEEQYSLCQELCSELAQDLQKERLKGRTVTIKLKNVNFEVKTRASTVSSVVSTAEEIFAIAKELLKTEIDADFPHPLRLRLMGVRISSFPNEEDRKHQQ
Method in brief: as §1

hpol η [2] = target: T1, hpol η; assay: Steady-state kinetic analysis of hpol η activity; assay type: biochemical
hpol η [3] = target: T1, hpol η; assay: HPG labeling / MS protein footprinting of hpol η; assay type: binding; settings: 20 and 100 μM PNR-7-02
Method in brief: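 Protein footprinting: hpol η (10 μM) preincubated 10 min at 37 °C with 20 μM (1:2) or 100 μM (1:10) test compound in 50 mM HEPES pH 7.8, 10 mM MgCl₂, 10% DMSO. Then 500 μM HPG for 60 min at 37 °C in the dark; quenched with 200 mM arginine. SDS-PAGE, then MS. Modified arginine taken as fraction of total per residue, normalized to the HPG-alone sample.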

[4] = tested on: hpol η-deficient HAP-1 cells; assay: Cell viability; assay type: cell-based, human
Method in brief: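 HAP-1 parental or CRISPR hpol η-null cells in IMDM with 10% FBS and 1% antibiotic/antimycotic, passage 8–10, seeded 5000 cells/well. Next day: CDDP 0–100 μM alone or with 0.1 or 1 μM test compound, 48 h. Cells washed twice in DPBS, then 2 μM Calcein-AM for 30 min at 25 °C; fluorescence ex 490/em 520 nm. Viability as % of untreated. […] Combination index by Chou–Talalay.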

[5] = tested on: γH2AX in hpol η-proficient HAP-1 cells; assay: γH2AX immunoblotting, hpol η-proficient HAP-1 cells; assay type: cell-based, human; settings: PNR-7-02 alone
Method in brief: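 HAP-1 cells treated with DMSO or 0.5 μM CDDP combined with 0.1 or 1 μM test compound. Pellets lysed at 4 °C in HEPES pH 7.5/Triton X-100 buffer with phosphatase and protease inhibitors. 30–40 μg protein run on 4–20% SDS-PAGE, transferred to nitrocellulose. Probed with anti-γH2AX (S139) 1:1500 and HRP anti-rabbit 1:4000; β-actin loading control; chemiluminescence. Bands normalized to β-actin, relative to DMSO; three biological replicates; t test.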

For `O=C1NC(=S)NC(=O)C1=Cc1cn(Cc2ccc3ccccc3c2)c2ccc(Cl)cc12` [PNR-7-02, 5-((5-chloro-1-(naphthalen-2-ylmethyl)-1H-indol-3-yl)methylene)-2-thioxodihydropyrimidine-4,6-(1H,5H)-dione], the “Pol activity relative to DMSO control, hpol η” value (hpol η [1]) was 4.4 (±3.8) % and < 5%, the “Increase in IC50 against hpol η (so in the source); first of 'hpols η and κ')” value (hpol ι) was roughly 3 fold and the “Increase in IC50 against hpol κ” value (hpol κ; gel-based assay, relative to hpol η / hRev1) was roughly 3 fold. The IC50 (hpol κ; read-out: IC50, hpol κ, gel-based assay, best-fit value (95% confidence interval), three experiments) was 22 µM, the “Effect on KM,dTTP of hpol η” value (hpol η [2]; 0–9 μM PNR-7-02) was “nonlinear increase” and the “Effect on kcat of hpol η” value (hpol η [2]; PNR-7-02 near or below the IC50) was “no change”. The “HPG modification of Arg351 of hpol η” value (hpol η [3]) was “completely abrogated”, the “Effect of adding PNR-7-02 on toxicity of CDDP” value ([4]; hpol η-deficient cells) was “does not have a notable effect” and the “Combination index with CDDP” value ([4]; hpol η-deficient cells, 0.1 μM PNR-7-02) was 1.02. The “Combination index with CDDP” value ([4]; hpol η-deficient cells, 1 μM PNR-7-02) was 0.90, the EC50 ([4]; read-out: EC50, cell viability, PNR-7-02 alone, hpol η-deficient HAP-1, 48 h) was 5.6 µM and the μH2AX formation [5] was “did not change”.
